From paper PMC8230583 (Polymer Chemistry, 2021)

Test: Critical aggregation concentration by Nile Red fluorimetry
Format: physicochemical
Conditions: ratio of CAC in water to CAC in 150 mM NaCl
Summary of the method: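 Each compound was dissolved in water or 0.15 M NaCl with mild shaking or sonication, and stocks were equilibrated overnight at room temperature. Diluted samples (pH 4.0–5.5) were equilibrated ≥3 h at room temperature. Nile Red was added from a 1 mg ml−1 acetone stock and samples equilibrated 30 min more. Emission (575–740 nm, excitation 550 nm) was recorded to follow the shift of the Nile Red maximum.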

- CAC in the presence of salt, times lower than in pure water: 1.2 times
Substance: FDFF
